In ChEMBL document CHEMBL1126205, “Novel spirosuccinimides with incorporated isoindolone and benzisothiazole 1,1-dioxide moieties as aldose reductase inhibitors and antihyperglycemic agents” (1992):
Values belong to the compound of their own block, whether it stands above or below them. Activity calls are given as the source filed them. The rule behind the calls is not given here.

Experiments:
[1] = target: Aldo-keto reductase family 1 member B1 (Bos taurus) (UniProt P16116); test: In vitro aldose reductase inhibitory activity measured by NADPH-dependent inhibition of glyceraldehyde reduction in a partially purified bovine lens preparation at 10E-6 M
How it was run: (§1)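 Aldose reductase partially purified from bovine lens. Inhibition of NADPH-dependent glyceraldehyde reduction is measured at the single stated concentration and reported as percent inhibition, the mean of two determinations.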

[2] = target: Aldo-keto reductase family 1 member B1 (Bos taurus) (UniProt P16116); test: In vitro aldose reductase inhibitory activity measured by NADPH-dependent inhibition of glyceraldehyde reduction in a partially purified bovine lens preparation at 10E-7 M; how it was run: as §1
Rattus norvegicus [3] = test: In vivo galactitol inhibitory activity measured by its ability to inhibit galactitol accumulation in sciatic nerve at 32 mg/Kg/day; assay type: functional
How it was run: (§2)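 Rats (n = 6) fed 20% galactose for 4 days, with compound given in the diet at the stated daily dose. Galactitol accumulation was measured in lens, sciatic nerve and diaphragm, and % inhibition was taken versus the nontreated group. Means are from three to eight drug-treated tissue samples. Dunnett's multiple comparison test was applied, with p > 0.05 reported as not significant.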

Rattus norvegicus [4] = test: In vivo galactitol inhibitory activity measured by its ability to inhibit galactitol accumulation in lens at 32 mg/Kg/day; assay type: functional; details: Lens of camera-type eye
How it was run: (§3)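 Rats (n = 6) fed 20% galactose for 4 days, with compound given in the diet at the stated mg/kg per day. Galactitol accumulation in lens, sciatic nerve or diaphragm is scored as percent inhibition versus the non-treated group, as means of 3–8 drug-treated tissue samples. Dunnett's multiple comparison test applies; NS means p > 0.05.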

Rattus norvegicus [5] = test: In vivo galactitol activity by measuring its ability to inhibit galactitol accumulation in diaphragm at 6 mg/Kg/day; assay type: functional; how it was run: as §3
Mus musculus [6] = test: Antihyperglycemic activity measured as percent decrease in mice plasma glucose at 100 mg/Kg/day; assay type: functional
How it was run: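 Male db/db (C57BL/KsJ) mice, 4–6 per group, dosed at 100 mg/kg per day. Plasma glucose of the drug-treated group is expressed as percent decrease relative to a vehicle-treated control group. Values are mean ± SE, with p < 0.05 marked.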

Rattus norvegicus [7] = test: In vivo galactitol inhibitory activity measured by its ability to inhibit galactitol accumulation in sciatic nerve at 6 mg/Kg/day; NS=Not significant (% Inhibition); assay type: functional, organism-based; how it was run: as §2
Rattus norvegicus [8] = test: In vivo galactitol inhibitory activity measured by its ability to inhibit galactitol accumulation in sciatic nerve at 9 mg/Kg/day; NS=Not significant (% Inhibition); assay type: functional, organism-based; how it was run: as §2
Rattus norvegicus [9] = test: In vivo galactitol inhibitory activity measured by its ability to inhibit galactitol accumulation in sciatic nerve at 3 mg/Kg/day; assay type: functional; how it was run: as §2
Rattus norvegicus [10] = test: In vivo galactitol inhibitory activity measured by its ability to inhibit galactitol accumulation in lens at 9 mg/Kg/day; NS=Not significant (% Inhibition); assay type: functional, organism-based; details: Lens of camera-type eye; how it was run: as §2
Rattus norvegicus [11] = test: In vivo galactitol inhibitory activity measured by its ability to inhibit galactitol accumulation in lens at 6 mg/Kg/day; NS=Not significant (% Inhibition); assay type: functional, organism-based; details: Lens of camera-type eye; how it was run: as §3
Rattus norvegicus [12] = test: In vivo galactitol inhibitory activity measured by its ability to inhibit galactitol accumulation in diaphragm at 3 mg/Kg/day; NS=Not significant (% Inhibition); assay type: functional, organism-based; how it was run: as §3
Rattus norvegicus [13] = test: In vivo galactitol inhibitory activity measured by its ability to inhibit galactitol accumulation in diaphragm at 6 mg/Kg/day; NS=Not significant (% Inhibition); assay type: functional, organism-based; how it was run: as §3
Rattus norvegicus [14] = test: In vivo galactitol inhibitory activity measured by its ability to inhibit galactitol accumulation in diaphragm at 9 mg/Kg/day; NS=Not significant (% Inhibition); assay type: functional, organism-based; how it was run: as §3
Rattus norvegicus [15] = test: In vivo galactitol inhibitory activity measured by its ability to inhibit galactitol accumulation in lens at 3 mg/Kg/day; NS=Not significant (% Inhibition); assay type: functional, organism-based; details: Lens of camera-type eye; how it was run: as §3
Rattus norvegicus [16] = test: In vivo galactitol inhibitory activity measured by its ability to inhibit galactitol accumulation in sciatic nerve at 3 mg/Kg/day; NS=Not significant; assay type: functional, organism-based; how it was run: as §2
Rattus norvegicus [17] = test: In vivo galactitol inhibitory activity measured by its ability to inhibit galactitol accumulation in diaphragm at 3 mg/Kg/day; NS=Not significant; assay type: functional, organism-based; how it was run: as §3
Rattus norvegicus [18] = test: In vivo galactitol inhibitory activity measured by its ability to inhibit galactitol accumulation in lens at 3 mg/Kg/day; NS=Not significant; assay type: functional, organism-based; details: Lens of camera-type eye; how it was run: as §3
Mus musculus [19] = test: Antihyperglycemic activity measured as percent decrease in mice plasma glucose at 87 mg/Kg/day; assay type: functional
How it was run: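 Male db/db (C57BL/KsJ) mice, 4–6 per group, dosed at the stated mg/kg per day. Plasma glucose is expressed as percent decrease versus the vehicle-treated group. Values are mean ± SE.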

Rattus norvegicus [20] = test: In vivo galactitol inhibitory activity measured by its ability to inhibit galactitol accumulation in lens at 66 mg/Kg/day; assay type: functional; details: Lens of camera-type eye; how it was run: as §2
Rattus norvegicus [21] = test: In vivo galactitol inhibitory activity measured by its ability to inhibit galactitol accumulation in diaphragm at 66 mg/kg/day; assay type: functional; how it was run: as §3
Rattus norvegicus [22] = test: In vivo galactitol inhibitory activity measured by its ability to inhibit galactitol accumulation in sciatic nerve at 66 mg/Kg/day; assay type: functional; how it was run: as §2
Rattus norvegicus [23] = test: In vivo galactitol inhibitory activity measured by its ability to inhibit galactitol accumulation in sciatic nerve at 4 mg/Kg/day; NS=Not significant (% Inhibition); assay type: functional, organism-based; how it was run: as §2
Rattus norvegicus [24] = test: In vivo galactitol inhibitory activity measured by its ability to inhibit galactitol accumulation in lens at 4 mg/Kg/day; NS=Not significant (% Inhibition); assay type: functional, organism-based; details: Lens of camera-type eye; how it was run: as §3
Rattus norvegicus [25] = test: In vivo galactitol inhibitory activity measured by its ability to inhibit galactitol accumulation in diaphragm at 4 mg/Kg/day; NS=Not significant (% Inhibition); assay type: functional, organism-based; how it was run: as §3
Rattus norvegicus [26] = test: In vivo galactitol inhibitory activity measured by its ability to inhibit galactitol accumulation in sciatic nerve at 10 mg/Kg/day; NS=Not significant (% Inhibition); assay type: functional, organism-based; how it was run: as §2
Rattus norvegicus [27] = test: In vivo galactitol inhibitory activity measured by its ability to inhibit galactitol accumulation in lens at 6 mg/Kg/day; assay type: functional, Lens of camera-type eye; details: Rattus norvegicus, Lens of camera-type eye; how it was run: as §3
Rattus norvegicus [28] = test: In vivo galactitol inhibitory activity measured by its ability to inhibit galactitol accumulation in diaphragm at 10 mg/Kg/day; assay type: functional; how it was run: as §3
Rattus norvegicus [29] = test: In vivo galactitol inhibitory activity measured by its ability to inhibit galactitol accumulation in diaphragm at 3 mg/Kg/day; assay type: functional; how it was run: as §3
Rattus norvegicus [30] = test: In vivo galactitol inhibitory activity measured by its ability to inhibit galactitol accumulation in diaphragm at 6 mg/Kg/day; assay type: functional; how it was run: as §3
Rattus norvegicus [31] = test: In vivo galactitol inhibitory activity measured by its ability to inhibit galactitol accumulation in lens at 10 mg/Kg/day; assay type: functional; details: Lens of camera-type eye; how it was run: as §3
Rattus norvegicus [32] = test: In vivo galactitol inhibitory activity measured by its ability to inhibit galactitol accumulation in sciatic nerve at 109 mg/Kg/day; NS=Not significant (% Inhibition); assay type: functional, organism-based; how it was run: as §2
Rattus norvegicus [33] = test: In vivo galactitol inhibitory activity measured by its ability to inhibit galactitol accumulation in diaphragm at 109 mg/Kg/day; assay type: functional; how it was run: as §3
Rattus norvegicus [34] = test: In vivo galactitol inhibitory activity measured by its ability to inhibit galactitol accumulation in lens at 109 mg/Kg/day; NS=Not significant (% Inhibition); assay type: functional, organism-based; details: Lens of camera-type eye; how it was run: as §3

SMILES: CN1C(=O)c2ccc(Cl)cc2C12CC(=O)NC2=O (single isomer, unassigned; (-))
inhibition in vivo at 6 mg/kg/day (Rattus norvegicus [5]): 24%

SMILES: CN1C(=O)c2c(Cl)cccc2C12CC(=O)NC2=O (configuration not stated)
inhibition [1]: 65% | inhibition [2]: 29% | Decrease (Mus musculus [6]): <15% | inhibition (Rattus norvegicus [7]): inactive | inhibition (Rattus norvegicus [8]): inactive | inhibition in vivo at 3 mg/kg/day (Rattus norvegicus [9]): 21% | inhibition (Rattus norvegicus [10]): inactive | inhibition (Rattus norvegicus [11]): inactive | inhibition (Rattus norvegicus [12]): inactive | inhibition (Rattus norvegicus [13]): inactive | inhibition (Rattus norvegicus [14]): inactive | inhibition (Rattus norvegicus [15]): inactive

SMILES: CC(C)N1C2(CC(=O)NC2=O)c2ccccc2S1(=O)=O (configuration not stated)
Decrease (Mus musculus [19]): 27%

SMILES: CCCN1C(=O)c2cc(Cl)c(Cl)cc2C12CC(=O)NC2=O (configuration not stated)
Decrease (Mus musculus [6]): <15% | inhibition (Rattus norvegicus [23]): inactive | inhibition (Rattus norvegicus [24]): inactive | inhibition (Rattus norvegicus [25]): inactive

SMILES: Cc1ccc2c(c1)C(=O)N(C)C21CC(=O)NC1=O (configuration not stated)
inhibition [1]: 61% | inhibition [2]: 26% | Decrease (Mus musculus [6]): <15% | inhibition (Rattus norvegicus [7]): inactive | inhibition in vivo at 3 mg/kg/day (Rattus norvegicus [9]): 20% | inhibition (Rattus norvegicus [26]): inactive | inhibition in vivo at 6 mg/kg/day (Rattus norvegicus [27]): 13% | inhibition in vivo at 10 mg/kg/day (Rattus norvegicus [28]): 47% | inhibition in vivo at 3 mg/kg/day (Rattus norvegicus [29]): 27% | inhibition in vivo at 6 mg/kg/day (Rattus norvegicus [30]): 39% | inhibition in vivo at 10 mg/kg/day (Rattus norvegicus [31]): 12% | inhibition (Rattus norvegicus [15]): inactive

Further lines, with some results ahead:

inhibition [1]: 57% | inhibition [2]: 19%
SMILES: CN1C(=O)c2cccc(Cl)c2C12CC(=O)NC2=O (configuration not stated)
inhibition in vivo at 32 mg/kg/day (Rattus norvegicus [3]): 32% | inhibition in vivo at 32 mg/kg/day (Rattus norvegicus [4]): 13%

inhibition [1]: 37% | inhibition [2]: 14%
SMILES: CCN1C(=O)c2ccc(Cl)cc2C12CC(=O)NC2=O (configuration not stated)
Decrease (Mus musculus [6]): <15% | inhibition (Rattus norvegicus [16]): inactive | inhibition (Rattus norvegicus [17]): inactive | inhibition (Rattus norvegicus [18]): inactive

inhibition [1]: 45% | inhibition [2]: 11%
SMILES: CN1C(=O)c2ccccc2C12CC(=O)NC2=O (configuration not stated)
Decrease (Mus musculus [6]): <15% | inhibition in vivo at 66 mg/kg/day (Rattus norvegicus [20]): 32% | inhibition in vivo at 66 mg/kg/day (Rattus norvegicus [21]): 58% | inhibition in vivo at 66 mg/kg/day (Rattus norvegicus [22]): 63%

inhibition [1]: 45% | inhibition [2]: 18%
SMILES: O=C1CC2(C(=O)N1)c1ccccc1C(=O)N2Cc1ccc(Cl)c(Cl)c1 (configuration not stated)
Decrease (Mus musculus [6]): 21% | inhibition (Rattus norvegicus [32]): inactive | inhibition in vivo at 109 mg/kg/day (Rattus norvegicus [33]): 33% | inhibition (Rattus norvegicus [34]): inactive
